Data: ChEMBL document CHEMBL1159380, “Marine natural products as novel antioxidant prototypes” (J Nat Prod, 2003)
Calls of active or inactive are those of the source. The rule behind the calls is not given here.

Legend:
HL-60 = assay: Antioxidant activity against TPA-induced ROS production in human HL60 cells by 2',7'-dichlorodihydrofluorescein diacetate cellular-based assay; format: functional, cell-based
Method in brief: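 HL-60 cells (1 × 10^6 cells/mL) in RPMI 1640 with 10% FBS and antibiotics, 37 °C, 5% CO2. Cells were pretreated 30 min with a range of test concentrations, then stimulated 30 min with 100 ng/mL TPA, then given DCFH-DA (5 μg/mL) for 15 min. DCF fluorescence was read at 530 nm, and percent inhibition was calculated against TPA-treated controls without test material.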

[1] = tested on: Radical scavenging activity; assay: Antioxidant activity assessed as DPPH free radical scavenging activity by TLC […] assay; format: functional
Method in brief: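 Compounds were dissolved in DMSO at 2.0 mg/mL and 4.0 μg of each was spotted onto scored silica gel GF TLC plates. Residual DMSO was removed under vacuum. Plates were sprayed with 0.2% (w/v) DPPH in MeOH and radical scavenging was judged visually 30 min after spraying.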

Row | Compound | IC50 (HL-60; Homo sapiens, HL-60) [µM] | IC50 (HL-60; hl-60) [µM] | Activity [1] | Activity (HL-60)
1 | C/C(=C\Cc1cc(O)c(Br)cc1O)CCCC(C)(C)O | > 14.6 |  | Active | 
2 | Cc1ccc([C@@H](C)CCCC(C)(C)O)c(O)c1 |  |  |  | inactive
3 | COc1cc2ccnc3c2c(c1OC)NC=C3 [AAPTAMINE] | > 55 |  | Active | 
4 | COc1c(OC)c(O)c2c(=O)c(C)c(/C=C/c3cc(O)cc(O)c3)oc2c1OC [HORMOTHAMNIONE] | > 31 |  |  | 
5 | COc1cc2ccnc3c2c(c1O)N(C)C=C3 [ISOAAPTAMINE] | > 55 |  | Active | 
6 | O=C1C(C2=C3c4ccccc4NC3/C(=C\c3ccc(O)cc3)C2=O)=C2C(=Nc3ccccc32)/C1=C\c1ccc(O)cc1 (stereo not given) [SCYTONEMIN] | > 23 |  |  | 
7 | VITAMIN E [listing 1 of 2 here] |  | 255 |  | 
8 | VITAMIN E [listing 2 of 2 here] |  |  | Active | 

More lines, in order of falling IC50 (HL-60; Homo sapiens, HL-60), values ahead:

Row | IC50 (HL-60; Homo sapiens, HL-60) [µM] | IC50 (HL-60; hl-60) [µM] | Compound | Activity [1] | Activity (HL-60)
9 | 209 |  | CC(C)=CCC[C@H](C)c1ccc(C)cc1O |  | 
10 | 49 |  | CC(=O)OC/C=C(\OC(C)=O)C(C)=O | inactive | 
11 | 27 |  | CC1(C)CCC[C@]2(C)[C@H]3C=C4C=C(O)C(=O)C=C4O[C@@]3(C)CC[C@@H]12 [PUUPEHENONE] | Active | 
12 | 18.3 |  | COc1c(OC)c(O)c2c(=O)c(C)c(/C=C/c3cc(OC(C)=O)cc(OC(C)=O)c3)oc2c1OC [HORMOTHAMNIONE DIACETATE] | inactive | 
13 | 11 |  | CCC(C)CC(C(=O)N/C=C\c1c[nH]c2ccccc12)N(C)Cc1ccc(O)cc1 (stereo not given) [ARAGILAMIDE] |  | 
14 | 9.7 |  | O=C1O[C@H]([C@@H](O)CO)C(O)=C1O [ASCORBIC ACID] | Active | 
15 | 6.1 |  | OCc1cc(Br)c(O)c(O)c1Cc1ccc(O)c(Br)c1 [AVRAINVILLEOL] | Active | 
16 | 4 |  | CC(C)=CCC/C(C)=C/Cc1cc(O)c(Br)cc1O [CYMOPOL] | Active | 
